The subject of data set [1] is Human immunodeficiency virus 2. Nature of the data set: Antiviral activity against HIV2 ROD infected in human MT4 cells assessed as inhibition of virus-induced cytopathogenicity after 5 days by MTT assay. In kind it is functional, organism-based. To be noted: Human immunodeficiency virus 2, ISOLATE ROD, MT4, 120 h. In short, it runs like this:
(§1)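 MT-4 cells in exponential growth were pelleted (5 min, 220 g) and resuspended at 6×10^5 cells/mL. They were infected at the start with 100-300 CCID50 of virus stock and exposed to serial 5-fold compound dilutions in triplicate wells. Viability was read by MTT at 540 and 690 nm after 5 days, using the median OD of three wells. EC50 is the concentration giving 50% protection from viral cytopathic effect.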
In general terms: Damage to the host cells serves as the signal in cytopathic effect assays.

The subject of data set [2] is Human immunodeficiency virus 1. Nature of the data set: Antiviral activity against HIV1 harboring reverse transcriptase K103N/Y181C mutant infected in human MT4 cells assessed as inhibition of virus-induced cytopathogenicity after 5 days by MTT assay. It counts as functional, organism-based. The settings on record: Human immunodeficiency virus 1, MT4, 120 h. The method in brief:
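MT-4 cells (6×10^5 cells/mL after spinning at 220 g for 5 min) infected with 100-300 CCID50 of the double RT mutant strain derived from wild-type LAI. Serial 5-fold compound dilutions tested in triplicate alongside mock-infected wells. Viability read by MTT at 540 and 690 nm on day 5, using the median OD of three wells. IC50 is the concentration giving 50% protection from viral cytopathic effect.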

The nature of data set [3]: Cytotoxicity against human MT4 cells after 5 days by MTT assay. It counts as cell-based. In short, it runs like this:
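Mock-infected MT-4 cells received culture medium in place of virus, at 6×10^5 cells/mL, run in parallel triplicate wells with serial 5-fold compound dilutions. After 5 days, MTT reduction was read at 540 and 690 nm, using the median OD of three wells. CC50 is the concentration lowering OD540 of the mock-infected control by 50%.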

Data set [4] concerns Human immunodeficiency virus 1. The experiment in a line: Antiviral activity against wild type HIV1 3B infected in human MT4 cells assessed as inhibition of virus-induced cytopathogenicity after 5 days by MTT assay. It counts as functional, organism-based. The settings on record: Human immunodeficiency virus 1, 3B, MT4, 120 h. The method in brief:
as §1

A short description of data set [5]: Selectivity index, ratio of CC50 for human MT4 cells to IC50 for wild type HIV1 3B. It counts as functional.
Data set [6] can be described thus: Ratio of compound selectivity index to zidovudine selectivity index for human MT4 cells.
Data set [7] relates to Human immunodeficiency virus 1. The experiment in a line: Ratio of zidovudine IC50 to compound IC50 for wild type HIV1 3B. It counts as functional.

Bounds are passed on as bounds.

As a reminder, the IC50 is the concentration that inhibits the measured activity by half. Usually CC50 stands for the concentration giving 50% cytotoxicity. For `N#Cc1ccc(Nc2nccc(C(NN)c3ccc(C#N)cc3)n2)cc1` (stereo not given), the half-maximal inhibitory concentration (IC50) came to 2.92 µM in data set [1], 5.95 µM in data set [2] and 234 nM in data set [4]. In addition, the CC50 at 120 h in data set [3] turned out to be 40.2 µM. Moreover, the “Ratio CC50/IC50” value in data set [5] stood at 172.
In the case of `N#C/C=C/c1ccc(C(NN)c2ccnc(Nc3ccc(C#N)cc3)n2)cc1` (stereo not given), the IC50 in data set [1] is 5.05 µM; in data set [2], 5.33 µM; in data set [4], 1.75 nM. In addition, in data set [3], the midpoint of cytotoxicity, the CC50 at 120 h, lay at 186 µM. Further, in data set [6], the ratio of compound SI to zidovudine SI is 7. Further, the “Ratio CC50/IC50” value in data set [5] turned out to be 106367. The “Ratio IC50” value in data set [7] was found to be 4.
As to `CNC(c1ccc(C#N)cc1)c1ccnc(Nc2ccc(C#N)cc2)n1` (stereo not given), the IC50 in data set [1] is over 189 µM; in data set [2] it was over 189 µM; in data set [4], 15200 nM. For the same compound, it took 189 µM to reach half-maximal cytotoxicity in data set [3] (CC50 at 120 h). Further, the “Ratio CC50/IC50” value in data set [5] was found to be 12.
Take `CNC(c1ccc(/C=C/C#N)cc1)c1ccnc(Nc2ccc(C#N)cc2)n1` (stereo not given): the values for the IC50 in data set [1], in data set [2] and in data set [4] were over 41.4 µM, over 41.4 µM and 108 nM, respectively. Besides, in data set [3], the CC50 at 120 h came to 41.4 µM. Also, the “Ratio CC50/IC50” value in data set [5] was determined as 385.
In the case of `CNC(c1ccnc(Nc2ccc(C#N)cc2)n1)c1ccccc1Cl` (stereo not given), the IC50 in data set [1] is over 6.09 µM; in data set [2], over 36.1 µM; in data set [4] it was 63 nM. The compound also displayed a CC50 at 120 h in data set [3] of 36.1 µM. For the same compound, in data set [5], the “Ratio CC50/IC50” value is 571.
In the same order, the values of `CCNC(c1ccc(C#N)cc1)c1ccnc(Nc2ccc(C#N)cc2)n1` (stereo not given) are over 158 µM, over 158 µM, 21100 nM, 158 µM and 7.
`CCNC(c1ccc(/C=C/C#N)cc1)c1ccnc(Nc2ccc(C#N)cc2)n1` (stereo not given): the IC50 in data set [1] was over 37.3 µM; in data set [2], over 37.3 µM; in data set [4] it was 192 nM. This compound came in with a CC50 at 120 h in data set [3] of 37.3 µM. Further, in data set [5], the “Ratio CC50/IC50” value turned out to be 194.
Turning to `CCNC(c1ccnc(Nc2ccc(C#N)cc2)n1)c1ccccc1Cl` (stereo not given), the IC50 in data set [1] is over 39.4 µM; in data set [2] it was over 39.4 µM; in data set [4] it was 350 nM. This compound registered a CC50 at 120 h in data set [3] of 39.4 µM. Besides, the “Ratio CC50/IC50” value in data set [5] came to 113.
As for `CCCNC(c1ccc(C#N)cc1)c1ccnc(Nc2ccc(C#N)cc2)n1` (stereo not given), the figures for the IC50 in data set [1], in data set [2] and in data set [4] were over 34.9 µM, over 34.9 µM and at least 9450 nM, respectively. Further, in data set [3], half-maximal cytotoxicity (CC50 at 120 h) was put at 34.9 µM. Also, the “Ratio CC50/IC50” value in data set [5] was “<=4”.
As for `CCCNC(c1ccc(/C=C/C#N)cc1)c1ccnc(Nc2ccc(C#N)cc2)n1` (stereo not given), the values for the IC50 in data set [1], in data set [2] and in data set [4] were over 37.3 µM, over 37.3 µM and 107 nM, respectively. This compound yielded a CC50 at 120 h in data set [3] of 34 µM. Moreover, in data set [5], the “Ratio CC50/IC50” value was 319.
For `CCCNC(c1ccnc(Nc2ccc(C#N)cc2)n1)c1ccccc1Cl` (stereo not given), the IC50 in data set [1] is over 68.5 µM; in data set [2], over 68.5 µM; in data set [4] it was 48 nM. Besides, in data set [3], half-maximal cytotoxicity (CC50 at 120 h) was put at 68.5 µM. Besides, the “Ratio CC50/IC50” value in data set [5] came out at 1422.
As for `CC(C)NC(c1ccc(C#N)cc1)c1ccnc(Nc2ccc(C#N)cc2)n1` (stereo not given), the IC50 in data set [1] was over 69.2 µM; in data set [2], over 69.2 µM; in data set [4] it was over 69200 nM. Also, in data set [3], the CC50 at 120 h amounted to 69.2 µM.
Consider `CC(C)NC(c1ccc(/C=C/C#N)cc1)c1ccnc(Nc2ccc(C#N)cc2)n1` (stereo not given), for which the IC50 is over 32.3 µM in data set [1], over 32.3 µM in data set [2] and 80 nM in data set [4]. Besides, the CC50 at 120 h in data set [3] was determined as 32.3 µM. In data set [5], the “Ratio CC50/IC50” value was 405.
As for `CC(C)NC(c1ccnc(Nc2ccc(C#N)cc2)n1)c1ccccc1Cl` (stereo not given), the IC50 in data set [1] was over 35.5 µM; in data set [2], over 35.5 µM; in data set [4], 40 nM. Moreover, in data set [3], the CC50 at 120 h was 35.5 µM. For the same compound, the “Ratio CC50/IC50” value in data set [5] was determined as 879.
On to `CC(O)CNC(c1ccc(C#N)cc1)c1ccnc(Nc2ccc(C#N)cc2)n1` (stereo not given), for which the IC50 was over 65 µM in data set [1], over 65 µM in data set [2] and 23900 nM in data set [4]. The same compound came in with a CC50 at 120 h in data set [3] of over 65 µM. For the same compound, the “Ratio CC50/IC50” value in data set [5] is given as over 3.
As for `CC(O)CNC(c1ccnc(Nc2ccc(C#N)cc2)n1)c1ccccc1Cl` (stereo not given), the IC50 is over 34.7 µM in data set [1], over 34.7 µM in data set [2] and 330 nM in data set [4]. The same compound registered a CC50 at 120 h in data set [3] of 34.7 µM. The “Ratio CC50/IC50” value in data set [5] came to 105.
`N#Cc1ccc(Nc2nccc(C(NC3CC3)c3ccc(C#N)cc3)n2)cc1` (stereo not given): the IC50 in data set [1] was over 34.7 µM; in data set [2], over 34.7 µM; in data set [4], over 34700 nM. In data set [3], this compound yielded a CC50 at 120 h of 34.7 µM. For the same compound, the “Ratio CC50/IC50” value in data set [5] is under 1.
Turning to `N#C/C=C/c1ccc(C(NC2CC2)c2ccnc(Nc3ccc(C#N)cc3)n2)cc1` (stereo not given), the IC50 in data set [1] was over 56.1 µM; in data set [2], over 56.1 µM; in data set [4] it was 196 nM. Also, half-maximal cytotoxicity in data set [3] (CC50 at 120 h) was put at 56.1 µM. The “Ratio CC50/IC50” value in data set [5] is 287.
As for `N#Cc1ccc(Nc2nccc(C(NC3CC3)c3ccccc3Cl)n2)cc1` (stereo not given), the IC50 is over 37.9 µM in data set [1], over 37.9 µM in data set [2] and 120 nM in data set [4]. Further, in data set [3], half-maximal cytotoxicity (CC50 at 120 h) was put at 37.9 µM. In data set [5], the “Ratio CC50/IC50” value was determined as 317.
Regarding `CC(C)Nc1cccnc1N1CCN(C(=O)c2cc3cc(NS(C)(=O)=O)ccc3[nH]2)CC1` [DELAVIRDINE], it took 43.8 µM to reach half-maximal cytotoxicity in data set [3] (CC50 at 120 h). The IC50 in data set [4] was 810 nM. For the same compound, in data set [5], the “Ratio CC50/IC50” value was over 54.
As for `O=C1Nc2ccc(Cl)cc2[C@@](C#CC2CC2)(C(F)(F)F)O1` [EFAVIRENZ], the IC50 in data set [2] is 0.16 µM; in data set [4] it was 22.6 nM. Also, the “Ratio CC50/IC50” value in data set [5] is over 280.
As to `Nc1ccn([C@@H]2CS[C@H](CO)O2)c(=O)n1` [LAMIVUDINE], the figures for the IC50 in data set [1] and in data set [4] were 15.5 µM and 3890 nM, respectively. The CC50 at 120 h in data set [3] is over 87.2 µM. Also, in data set [5], the “Ratio CC50/IC50” value was over 22.
In the case of `Cc1ccnc2c1NC(=O)c1cccnc1N2C1CC1` [NEVIRAPINE], the IC50 is 0.9 µM in data set [2] and 101 nM in data set [4]. Also, the CC50 at 120 h in data set [3] is over 15 µM. The “Ratio CC50/IC50” value in data set [5] is listed as over 148.
As to `Cc1cn([C@H]2C[C@H](N=[N+]=[N-])[C@@H](CO)O2)c(=O)[nH]c1=O` [ZIDOVUDINE], the IC50 in data set [1] is 0.0017 µM; in data set [2], 0.0077 µM; in data set [4], 6.6 nM. In data set [3], this compound showed a CC50 at 120 h of over 93.5 µM. Also, the “Ratio CC50/IC50” value in data set [5] is over 14124.

The values above are taken from ChEMBL document CHEMBL3286160, “Design and synthesis of a new series of modified CH-diarylpyrimidines as drug-resistant HIV non-nucleoside reverse transcriptase inhibitors” (Eur J Med Chem, 2014).
